According to ChEMBL document CHEMBL1130100, “Stabilized analogs of thymopentin. 3. Evaluation of ketomethylene pseudopeptides for antiarthritic properties” (1997):
Where “and” joins values, the source holds several entries; their conditions need not be identical. Identical values can stand only once.

Assays:
Assay type in all cases: functional
Mus musculus [1] = experiment: On set and incidence of arthritis in the Mouse Type II collagen model at 0.5 dose mg/kg on day 37, expressed as ratio of number treated to that of control
Method in brief: (§1)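 DBA/1 Lac mice sensitized with bovine type II collagen (100 μg) in Freund's complete adjuvant, ip boost (100 μg) on day 21. Freshly dissolved compound in sterile saline was given iv every second day, day 19 through day 40, groups of 12. A mouse was scored arthritic if erythema or edema was present on any digit, paw or appendage. Incidence reported as number positive of 12.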

Mus musculus [2] = experiment: (§2) Extent of paw swelling after treatment with thymopentin-5 (TP-5) compound in the Mouse Type II collagen arthritis at a dosage of 1.0 mg/kg on day 44
Method in brief: (§3)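 DBA/1 Lac mice immunized with bovine type II collagen (100 μg) in Freund's complete adjuvant at four to six back sites, then boosted ip (100 μg) on day 21. Dosing was iv in sterile saline every second day from day 19 through day 40, 12 mice per dose. Each hind paw was measured by caliper. Result given as % of untreated swelling after subtracting age-matched normal paw.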

Mus musculus [3] = experiment: On set and incidence of arthritis in the Mouse Type II collagen model following 0.5 mg/kg on day 30.; method in brief: as §1
Mus musculus [4] = experiment: On set and incidence of arthritis in the Mouse Type II collagen model at 0.5 dose mg/kg on day 40, expressed as ratio of number treated to that of control; method in brief: as §1
Mus musculus [5] = experiment: On set and incidence of arthritis in the Mouse Type II collagen model at 0.5 dose mg/kg on day 44, expressed as ratio of number treated to that of control; method in brief: as §1
Mus musculus [6] = experiment: as §2; method in brief: as §3; remark: listed apart in the source
Rattus norvegicus [7] = experiment: extent of paw swelling following treatment with the compound in the rat adjuvant arthritis model observed on day 19 at 0.050 mg/kg dose; settings: dose 0.05 mg/kg
Method in brief: (§4)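 Rat adjuvant arthritis with iv dosing every second day, starting 2 days before the adjuvant/antigen challenge. Initial doses ranged 0.05 to 0.50 mg/kg, eight rats per dose. Each hind paw was measured by caliper. Swelling minus age-matched normal paw, expressed as % of untreated animals.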

Mus musculus [8] = experiment: 60 Extent of paw swelling after treatment with thymopentin-5 (TP-5) compound in the Mouse Type II collagen arthritis at a dosage of 1.0 mg/kg on day 30; method in brief: as §3
Rattus norvegicus [9] = experiment: extent of paw swelling following treatment with the compound in the rat adjuvant arthritis model observed on day 16 at 0.050 mg/kg dose; settings: dose 0.05 mg/kg; method in brief: as §4
Rattus norvegicus [10] = experiment: extent of paw swelling following treatment with the compound in the rat adjuvant arthritis model observed on day 12 at 0.050 mg/kg dose; settings: dose 0.05 mg/kg; method in brief: as §4
Mus musculus [11] = experiment: Extent of paw swelling after treatment with thymopentin-5 (TP-5) compound in the Mouse Type II collagen arthritis at 1 mg/kg on day 30.; settings: 1 mg/kg; method in brief: as §3
Rattus norvegicus [12] = experiment: extent of paw swelling following treatment with the compound in the rat adjuvant arthritis model observed on day 19 at 0.50 mg/kg dose; settings: dose 0.5 mg/kg; method in brief: as §4
Rattus norvegicus [13] = experiment: extent of paw swelling following treatment with the compound in the rat adjuvant arthritis model observed on day 16 at 0.50 mg/kg dose; settings: dose 0.5 mg/kg; method in brief: as §4
Mus musculus [14] = experiment: Extent of paw swelling after treatment with thymopentin-5 (TP-5) compound in the Mouse Type II collagen arthritis at a dosage of 0.03 mg/kg on day 30; method in brief: as §3
Rattus norvegicus [15] = experiment: extent of paw swelling following treatment with the compound in the rat adjuvant arthritis model observed on day 12 at 0.50 mg/kg dose; settings: dose 0.5 mg/kg; method in brief: as §4

For CCCCC(CC(=O)[C@@H](N)CCCN=C(N)N)C(=O)N[C@@H](CC(=O)O)C(=O)NC(C(=O)C[C@H](C(=O)O)C(C)C)C(C)C (stereo in doubt; 1h-A), the No. of mice (Mus musculus [1]) was 10, the Paw swelling (Mus musculus [2]) was 63% and the No. of mice (Mus musculus [3]; 0.5 mg/kg) was 7. For the same molecule, the No. of mice (Mus musculus [4]) was 10, the No. of mice (Mus musculus [5]) was 10 and the Paw swelling (Mus musculus [6]) was 95% and 75% and 63%.

In the case of CCCC[C@@H](C(=O)N[C@@H](CC(=O)O)C(=O)N[C@H](C(=O)C[C@H](C(=O)O)C(C)C)C(C)C)N(C)C(=O)[C@@H](N)CCCN=C(N)N (stereo in doubt; 1m-A), the Paw swelling (Rattus norvegicus [7]) is reported as 45%, the No. of mice (Mus musculus [1]) is reported as 6 and the No. of mice (Mus musculus [3]; 0.5 mg/kg) is reported as 3. The Paw swelling (Mus musculus [8]) was 60%, the Paw swelling (Rattus norvegicus [9]) was 80% and the No. of mice (Mus musculus [4]) was 7. For the same molecule, the Paw swelling (Rattus norvegicus [10]) was 0%, the No. of mice (Mus musculus [5]) was 7 and the Paw swelling (Mus musculus [11]) was 73% and 58%.

CC(C)[C@H](CC(=O)[C@H](CC(=O)O)NC(=O)[C@H](CCCCN)NC(=O)[C@@H](N)CCCN=C(N)N)C(=O)N[C@@H](Cc1ccccc1)C(=O)O (stereo in doubt; 3a-A) showed a No. of mice (Mus musculus [1]) of 8, a No. of mice (Mus musculus [3]) of 5 and a Paw swelling (Rattus norvegicus [12]) of 39%. The No. of mice (Mus musculus [5]) was 9, the Paw swelling (Rattus norvegicus [13]) was 100% and the Paw swelling (Mus musculus [14]) was 30% and 70% and 73%. The Paw swelling (Rattus norvegicus [15]) was 0%.
